In ChEMBL document CHEMBL3232879, “4,5,6,7-Tetrahydro-isoxazolo-[4,5-c]-pyridines as a new class of cytotoxic Hsp90 inhibitors” (Eur J Med Chem, 2014) one finds IC50 data, which are given here for one molecule.

The target in experiment [1] is Histone deacetylase 1 (Homo sapiens, UniProt Q13547). The experiment in a line: Inhibition of human HDAC-1 using RHKK(Ac) as substrate.
Experiment [2] has as its system NCI-H460. Kind of experiment: Cytotoxicity against human NCI-H460 cells assessed as growth inhibition after 72 hrs by sulforhodamine B assay. Type of experiment: functional, cell-based. The following applies: NCI-H460, 72 h. In outline:
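Log-phase NCI-H460 cells seeded, drug added 24 h later, exposed 72 h. Survival read by sulforhodamine B staining. IC50 fitted by curve analysis as the concentration halving cell number relative to untreated controls.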

Experiment [3] addresses Heat shock protein HSP 90-alpha (Homo sapiens, UniProt P07900). Kind of experiment: Displacement of GM-FTC from Hsp90-alpha (unknown origin) after 4 hrs by fluorescence polarization assay. In general terms: In fluorescence polarisation assays a small probe gives low polarisation when free and higher when bound to something large.
Experiment [4] deals with Histone deacetylase 3/Nuclear receptor corepressor 2 (HDAC3/NCoR2) (Homo sapiens, UniProt O15379). Kind of experiment: Inhibition of human HDAC-3/NCOR-2 using RHKK(Ac) as substrate. Format: protein-complex assay.
Experiment [5] addresses Histone deacetylase 4 (Homo sapiens, UniProt P56524). Kind of experiment: Inhibition of human HDAC-4 using RHKK(Ac) as substrate.
Experiment [6] addresses Histone deacetylase 5 (Homo sapiens, UniProt Q9UQL6). Kind of experiment: Inhibition of human HDAC-5 using RHKK(Ac) as substrate.
In experiment [7] the target is T1, Histone deacetylase 8 (Homo sapiens, UniProt Q9BY41).
T1 sequence (Q9BY41 whole entry): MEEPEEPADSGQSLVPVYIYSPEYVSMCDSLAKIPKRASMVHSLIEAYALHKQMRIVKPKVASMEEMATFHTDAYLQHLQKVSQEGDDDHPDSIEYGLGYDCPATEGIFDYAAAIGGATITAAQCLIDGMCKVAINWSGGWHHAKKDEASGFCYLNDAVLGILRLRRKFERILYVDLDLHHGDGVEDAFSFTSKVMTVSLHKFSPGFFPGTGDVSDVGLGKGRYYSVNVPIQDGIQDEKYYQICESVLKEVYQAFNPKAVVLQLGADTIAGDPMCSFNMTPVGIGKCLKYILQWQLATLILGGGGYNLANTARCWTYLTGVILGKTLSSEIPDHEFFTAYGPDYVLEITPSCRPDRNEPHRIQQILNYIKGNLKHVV
Kind of experiment: Inhibition of human HDAC-8 using RHK(Ac)K(Ac) as substrate.

Experiment [8] addresses T2, Polyamine deacetylase HDAC10 (Homo sapiens, UniProt Q969S8).
T2 sequence (Q969S8 whole entry): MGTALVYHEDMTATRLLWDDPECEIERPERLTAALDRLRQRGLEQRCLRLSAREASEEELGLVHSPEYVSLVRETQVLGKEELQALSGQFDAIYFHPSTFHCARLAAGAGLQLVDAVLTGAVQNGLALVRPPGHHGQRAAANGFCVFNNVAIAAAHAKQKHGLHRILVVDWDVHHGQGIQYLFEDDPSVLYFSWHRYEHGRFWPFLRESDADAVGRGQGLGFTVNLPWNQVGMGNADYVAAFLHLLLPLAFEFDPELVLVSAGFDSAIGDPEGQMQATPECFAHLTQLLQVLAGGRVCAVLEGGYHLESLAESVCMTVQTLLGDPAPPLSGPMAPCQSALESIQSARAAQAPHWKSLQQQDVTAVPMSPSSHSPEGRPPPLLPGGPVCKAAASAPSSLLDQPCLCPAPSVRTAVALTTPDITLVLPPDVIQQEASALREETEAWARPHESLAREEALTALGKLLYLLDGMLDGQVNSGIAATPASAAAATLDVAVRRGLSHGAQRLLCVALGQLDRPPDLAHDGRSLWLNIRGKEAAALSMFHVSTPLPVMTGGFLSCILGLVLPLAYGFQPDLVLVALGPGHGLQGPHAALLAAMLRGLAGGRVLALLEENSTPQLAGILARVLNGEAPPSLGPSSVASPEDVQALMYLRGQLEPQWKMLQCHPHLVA
The experiment in a line: Inhibition of human HDAC-10 using RHKK(Ac) as substrate.

The target in experiment [9] is T3, Histone deacetylase 11 (Homo sapiens, UniProt Q96DB2).
T3 sequence (Q96DB2 whole entry): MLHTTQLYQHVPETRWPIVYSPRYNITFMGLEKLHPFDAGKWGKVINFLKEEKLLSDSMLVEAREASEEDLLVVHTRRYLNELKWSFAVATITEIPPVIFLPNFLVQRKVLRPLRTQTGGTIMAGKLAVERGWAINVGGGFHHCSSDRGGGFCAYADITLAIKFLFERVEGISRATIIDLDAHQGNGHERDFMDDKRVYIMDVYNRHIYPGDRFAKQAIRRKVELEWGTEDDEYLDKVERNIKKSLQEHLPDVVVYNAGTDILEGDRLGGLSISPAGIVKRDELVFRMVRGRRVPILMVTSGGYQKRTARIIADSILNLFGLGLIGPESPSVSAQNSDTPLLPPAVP
The experiment in a line: Inhibition of human HDAC-11 using RHKK(Ac) as substrate.

Histone deacetylase 4, sequence (P56524 whole entry): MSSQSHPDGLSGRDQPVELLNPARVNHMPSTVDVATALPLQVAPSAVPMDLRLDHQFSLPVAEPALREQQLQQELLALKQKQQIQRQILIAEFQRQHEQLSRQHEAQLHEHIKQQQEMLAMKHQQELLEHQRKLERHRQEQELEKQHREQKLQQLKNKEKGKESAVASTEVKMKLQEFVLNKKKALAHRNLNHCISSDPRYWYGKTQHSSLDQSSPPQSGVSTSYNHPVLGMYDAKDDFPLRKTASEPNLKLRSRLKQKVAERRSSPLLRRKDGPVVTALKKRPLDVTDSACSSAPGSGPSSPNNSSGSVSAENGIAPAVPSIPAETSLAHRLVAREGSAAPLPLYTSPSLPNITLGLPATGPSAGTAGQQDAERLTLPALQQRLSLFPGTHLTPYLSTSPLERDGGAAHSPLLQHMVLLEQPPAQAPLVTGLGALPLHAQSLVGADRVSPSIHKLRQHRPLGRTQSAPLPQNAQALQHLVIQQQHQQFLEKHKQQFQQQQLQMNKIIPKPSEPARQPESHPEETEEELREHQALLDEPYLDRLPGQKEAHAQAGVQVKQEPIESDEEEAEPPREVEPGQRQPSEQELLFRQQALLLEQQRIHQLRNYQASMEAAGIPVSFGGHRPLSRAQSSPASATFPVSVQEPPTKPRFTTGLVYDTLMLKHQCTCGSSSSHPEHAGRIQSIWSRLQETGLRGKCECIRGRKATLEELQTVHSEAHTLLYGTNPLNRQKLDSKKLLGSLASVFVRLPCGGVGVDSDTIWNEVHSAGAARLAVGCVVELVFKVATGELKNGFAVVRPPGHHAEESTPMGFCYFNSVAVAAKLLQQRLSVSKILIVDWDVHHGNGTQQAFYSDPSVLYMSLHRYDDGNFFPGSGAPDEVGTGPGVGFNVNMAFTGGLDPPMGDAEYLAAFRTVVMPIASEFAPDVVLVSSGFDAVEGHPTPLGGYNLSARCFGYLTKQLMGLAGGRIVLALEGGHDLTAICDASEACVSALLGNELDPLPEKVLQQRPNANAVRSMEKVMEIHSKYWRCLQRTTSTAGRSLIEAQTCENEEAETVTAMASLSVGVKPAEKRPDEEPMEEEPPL
Histone deacetylase 1, sequence (Q13547 whole entry): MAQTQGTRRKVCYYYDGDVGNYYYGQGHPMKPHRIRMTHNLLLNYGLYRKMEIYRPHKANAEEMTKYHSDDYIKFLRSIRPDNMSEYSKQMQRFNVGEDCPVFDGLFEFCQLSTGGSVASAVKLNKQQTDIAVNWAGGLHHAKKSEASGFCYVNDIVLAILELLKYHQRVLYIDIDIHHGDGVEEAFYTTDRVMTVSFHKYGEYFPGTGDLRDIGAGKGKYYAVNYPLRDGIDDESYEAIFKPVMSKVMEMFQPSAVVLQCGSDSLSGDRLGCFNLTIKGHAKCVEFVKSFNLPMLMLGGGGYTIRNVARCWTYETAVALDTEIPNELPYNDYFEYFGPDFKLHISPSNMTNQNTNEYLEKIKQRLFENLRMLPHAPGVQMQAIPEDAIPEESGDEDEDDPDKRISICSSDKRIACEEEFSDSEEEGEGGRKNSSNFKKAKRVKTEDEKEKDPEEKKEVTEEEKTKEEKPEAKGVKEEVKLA
Histone deacetylase 3/Nuclear receptor corepressor 2 (HDAC3/NCoR2), sequence (O15379 whole entry): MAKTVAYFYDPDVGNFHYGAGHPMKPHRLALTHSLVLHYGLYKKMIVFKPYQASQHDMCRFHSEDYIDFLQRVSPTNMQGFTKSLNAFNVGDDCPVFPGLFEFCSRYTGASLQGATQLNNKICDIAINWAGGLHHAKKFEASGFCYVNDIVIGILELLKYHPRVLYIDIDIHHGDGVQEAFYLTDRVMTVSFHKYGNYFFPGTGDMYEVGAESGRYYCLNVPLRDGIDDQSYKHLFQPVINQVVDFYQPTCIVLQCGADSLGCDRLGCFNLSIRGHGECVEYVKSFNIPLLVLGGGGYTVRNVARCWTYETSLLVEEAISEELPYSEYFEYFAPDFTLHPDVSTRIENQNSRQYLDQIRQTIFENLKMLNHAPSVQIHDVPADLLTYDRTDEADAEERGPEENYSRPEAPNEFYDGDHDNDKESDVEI
Histone deacetylase 3/Nuclear receptor corepressor 2 (HDAC3/NCoR2), sequence (Q9Y618 whole entry, further chain): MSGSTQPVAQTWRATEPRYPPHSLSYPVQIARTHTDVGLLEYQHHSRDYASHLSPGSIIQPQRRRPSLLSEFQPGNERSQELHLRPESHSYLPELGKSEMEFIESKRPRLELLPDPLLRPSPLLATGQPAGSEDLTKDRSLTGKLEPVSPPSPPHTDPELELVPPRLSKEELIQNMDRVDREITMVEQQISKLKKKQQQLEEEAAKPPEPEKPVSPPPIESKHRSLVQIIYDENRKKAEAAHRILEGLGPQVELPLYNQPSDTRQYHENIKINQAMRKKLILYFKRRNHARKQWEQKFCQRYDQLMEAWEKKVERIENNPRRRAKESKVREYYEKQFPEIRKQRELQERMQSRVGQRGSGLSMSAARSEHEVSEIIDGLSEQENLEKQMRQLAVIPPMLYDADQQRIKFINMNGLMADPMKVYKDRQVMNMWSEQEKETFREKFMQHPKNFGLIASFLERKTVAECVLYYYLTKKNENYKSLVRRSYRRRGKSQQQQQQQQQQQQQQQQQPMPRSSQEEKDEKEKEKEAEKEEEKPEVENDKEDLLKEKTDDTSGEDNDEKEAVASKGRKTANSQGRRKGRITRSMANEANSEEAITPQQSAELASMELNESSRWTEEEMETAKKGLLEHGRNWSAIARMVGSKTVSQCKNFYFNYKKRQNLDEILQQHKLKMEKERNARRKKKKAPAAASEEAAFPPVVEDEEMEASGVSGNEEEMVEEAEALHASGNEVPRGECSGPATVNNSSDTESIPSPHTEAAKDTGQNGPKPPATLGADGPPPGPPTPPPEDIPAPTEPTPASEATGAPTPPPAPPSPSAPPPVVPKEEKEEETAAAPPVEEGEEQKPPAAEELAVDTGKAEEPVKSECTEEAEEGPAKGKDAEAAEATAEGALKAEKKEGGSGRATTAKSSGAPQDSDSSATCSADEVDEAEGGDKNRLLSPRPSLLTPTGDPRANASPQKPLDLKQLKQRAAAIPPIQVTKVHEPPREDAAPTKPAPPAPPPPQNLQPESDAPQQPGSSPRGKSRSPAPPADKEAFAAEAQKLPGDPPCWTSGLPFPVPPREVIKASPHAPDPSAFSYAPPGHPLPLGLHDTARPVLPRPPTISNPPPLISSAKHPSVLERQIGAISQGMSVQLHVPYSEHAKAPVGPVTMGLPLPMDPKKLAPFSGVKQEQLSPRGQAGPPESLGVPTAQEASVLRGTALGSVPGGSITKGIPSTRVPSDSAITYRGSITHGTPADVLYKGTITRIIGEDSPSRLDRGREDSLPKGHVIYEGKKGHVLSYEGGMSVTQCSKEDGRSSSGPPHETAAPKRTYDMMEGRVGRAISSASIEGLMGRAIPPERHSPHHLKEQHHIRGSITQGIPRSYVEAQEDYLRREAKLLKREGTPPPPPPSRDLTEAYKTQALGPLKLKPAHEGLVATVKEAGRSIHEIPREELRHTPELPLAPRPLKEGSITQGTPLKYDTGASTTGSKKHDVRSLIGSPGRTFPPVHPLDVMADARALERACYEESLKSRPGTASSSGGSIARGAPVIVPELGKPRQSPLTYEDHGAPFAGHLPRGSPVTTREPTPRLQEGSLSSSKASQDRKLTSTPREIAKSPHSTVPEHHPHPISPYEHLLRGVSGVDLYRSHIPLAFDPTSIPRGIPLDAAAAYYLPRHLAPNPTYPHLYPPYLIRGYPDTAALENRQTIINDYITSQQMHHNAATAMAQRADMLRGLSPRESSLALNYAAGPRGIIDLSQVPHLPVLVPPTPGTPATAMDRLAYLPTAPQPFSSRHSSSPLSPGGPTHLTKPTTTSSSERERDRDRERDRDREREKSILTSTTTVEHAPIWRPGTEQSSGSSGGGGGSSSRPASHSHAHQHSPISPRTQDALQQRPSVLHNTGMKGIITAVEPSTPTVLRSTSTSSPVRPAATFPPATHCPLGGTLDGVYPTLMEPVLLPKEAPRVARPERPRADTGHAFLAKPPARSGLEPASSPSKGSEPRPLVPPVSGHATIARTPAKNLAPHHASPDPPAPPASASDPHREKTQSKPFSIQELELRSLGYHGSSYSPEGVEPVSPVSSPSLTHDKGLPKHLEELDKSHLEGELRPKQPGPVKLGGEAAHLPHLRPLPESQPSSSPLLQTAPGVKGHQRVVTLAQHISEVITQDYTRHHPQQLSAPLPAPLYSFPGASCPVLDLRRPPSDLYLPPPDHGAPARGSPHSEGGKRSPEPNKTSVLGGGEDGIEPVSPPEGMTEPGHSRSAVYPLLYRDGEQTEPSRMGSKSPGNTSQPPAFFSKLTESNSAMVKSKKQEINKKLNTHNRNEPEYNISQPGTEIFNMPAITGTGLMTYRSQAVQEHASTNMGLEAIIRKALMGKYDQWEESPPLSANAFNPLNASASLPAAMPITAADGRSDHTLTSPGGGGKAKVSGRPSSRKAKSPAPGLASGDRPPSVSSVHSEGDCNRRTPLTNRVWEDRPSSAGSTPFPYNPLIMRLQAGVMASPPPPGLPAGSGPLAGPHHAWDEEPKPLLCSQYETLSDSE

`CC(C)c1cc(C(=O)N2CCc3onc(C(=O)NCCCCCCC(=O)NO)c3C2)c(O)cc1O`: the half-maximal inhibitory concentration (IC50) in [1] stood at 2.03 µM; in [2], 3.9 µM; in experiment [3], 0.033 µM; in experiment [4] it was 4.23 µM; in experiment [5] it was 75.9 µM; in experiment [6], 1.58 µM. Moreover, the IC50 in experiment [7] was determined as 1.76 µM; in experiment [8] it was 0.886 µM; in [9] it was 0.521 µM.

A word on the IC50: it is the concentration that gives 50% inhibition.
